Bioassay records (PubChem)
The entries come from a sample that favours hits as a whole.
L major viab: Leishmania major promastigote growth inhibition, primary screen. 9% of 200,000 active. inhibition, % at 10 µM. Leishmania major promastigotes, resazurin fluorescence viability; in the data active = inhibition above about 50%;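 also: promastigotes grown with compound for 44 hours at 28 °C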
MPTP block: mitochondrial permeability transition pore inhibitors, primary screen, biochemical, isolated mouse mitochondria, absorbance. Ca2+ swelling absorbance, 30 min. inhibition, % at 10 µM. 1.4% of 360,000 active. AID 602449, 2012;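 active = inhibition of 50% or more, scaled per plate between neutral and stimulator controls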;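 also: 0% = DMSO wells given calcium and 100% = 1 mM EGTA wells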
Hep lipid drop: inhibitors of hepatocyte lipid droplet formation, primary screen, imaging, high-throughput imaging, BODIPY stain. AML12 mouse hepatocytes, oleate lipid droplets. inhibition, % at 6.5 µM. 0.4% of 240,000 active. AID 1656, 2009;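 active = lipid droplet intensity inhibited by at least 50%, with more than 500 cells counted; inconclusive = wells with under 300 cells, treated as cytotoxic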
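Assay system: AML12 hepatocytes (mouse) / Also added: 100 µM oleic acid challenge / Times: overnight treatment with compound plus oleate / Detection: high-content imaging of BODIPY-stained droplets and DAPI nuclei / Evaluation: % inhibition of lipid droplet signal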
T cruzi inh: inhibitors of intracellular T. cruzi growth, primary screen, luminescence, NIH3T3 host cells. AID 1885, 2009. inhibition, % (no concentration beside the values). T. cruzi beta-gal in NIH3T3, 90 h. 1.4% of 300,000 active;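 active = mean inhibition across valid replicates above about 55%, limit read from the data; inconclusive = mean below that limit but half or more replicates reach it; inactive = mean below it, under half of replicates reach it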;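 also: signal also drops with host cell toxicity which is not excluded here; 0% = plate median of DMSO wells and 100% = zero luminescence signal; higher percent means less beta-gal luminescence so fewer parasites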
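System: mouse NIH/3T3 fibroblasts infected with β-gal-expressing T. cruzi Tulahuen C4 / Input: NIH/3T3 cells, 5,000 per well / Buffer or medium: Low-serum DMEM with 2% FBS / Probe or stimulus: 5000 reporter trypomastigotes per well / Schedule: ≥90 h infection period, 3 h prior cell attachment / Measured by: GalScreen luminescence, 60 min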
DTT redox prof: compounds producing H2O2 with reducing agent – biochemical, NIH compound library profiling, artefact control for MLSCN library redox annotation, primary screen; DTT-dependent redox cycling H2O2, phenol red/HRP absorbance; 100% = 100 µM peroxide control, 0% = buffer; activation, % at 10 µM; 0.03% of 200,000 active;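 active = activation of at least 50% relative to the plate's high and low controls in the primary single-dose screen; inactive = activation below 50%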;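 also: compound incubated with DTT at 0.8 mM final as the reducing agent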
Starred values were filed as active, the others as inactive; ? = inconclusive; / = no result shown.

SMILES	L major viab	MPTP block	Hep lipid drop	T cruzi inh	DTT redox prof
Cc1cc(NC(=O)CN2C(=O)/C(=C/c3ccc(C(C)C)cc3)SC2=S)no1	/	4	/	/	/
C[C@@H]1CN(C2CCN(Cc3nc(CC4CC4)no3)CC2)C[C@H](C)O1	86*	-1	4	0	-1
O=C(O)/C=C(/c1ccccc1)C(F)(F)F	/	1	/	/	/
Cc1cc(/C=N/n2cnnc2)c(C)n1-c1ccc(Cl)cc1	28	0	-14	39	-1
Cc1ccccc1NC(=S)N/N=C/C(C)c1ccccc1 (centres undefined)	97*	-2	-24	-11	0
CN(Cc1ccccc1)C(=O)COC(=O)c1ccc[nH]c1=O	/	1	/	/	/
CCOC(=O)c1cnc2c(C)cccc2c1NCc1ccco1	56*	2	4	32	0
COc1ccc(-c2c(C(F)(F)F)nn(C)c2NC(=O)CSCC(=O)O)cc1	/	2	13	-25	/
O=C(C1CC(=O)N(c2ccc(Cl)cc2)C1)N1CCOCC1 (centres undefined)	/	-2	8	8	/
Cc1cccc(OCCCCCn2ccnc2)c1C	99*	18	/	52	-1
Cc1ccc(N2CC(O)CSC2=Nc2ccccc2)cc1 (centres undefined)	/	0	/	/	/
COc1ccc(C2C(C#N)=C(N)Oc3c2sc2nc(C)cc(C)c32)cc1 (centres undefined)	100*	5	-20	36	2
CCOC(=O)c1c(C)oc2c1cc(O)c1ccccc12	-7	0	/	-11	2
O=C1CCCc2oc3c(c21)CCCC3	-3	1	-2	-15	-1
CCn1c(COc2ccc(Cl)cc2)nnc1SCc1ccc(C#N)cc1	51*	-2	-57	13	0
CN1CCN(c2ccc(S(=O)(=O)N3CCOCC3)cc2NC(=O)COc2ccc(F)cc2Cl)CC1	/	0	16	46	/
COc1ccc(C(CC(=O)c2ccc(C)cc2)Nc2ccc([N+](=O)[O-])cc2)cc1 (centres undefined)	96*	25	-8	2	3
O=S(=O)(Cc1ccccc1Cl)NCCc1ccc(F)cc1	/	1	1	-14	/
CN(C)CCN(C(=O)CCS(=O)(=O)c1ccccc1)c1nc2c(F)cccc2s1	/	0	11	28	/
c1ccc(-c2nc(N3CCCCCC3)c3ccccc3n2)nc1	101*	-1	/	63*	1
Fc1ccc(/C=C2\CCCC3=C2Nc2ncnn2C3c2ccc(F)cc2)cc1 (centres undefined)	73*	1	/	23	3
Cc1ccc(C(=O)N2CCCC(CCC(=O)NCc3ccccc3F)C2)cn1 (centres undefined)	/	-1	-6	-9	/
CC(=O)CC1OC(=O)C(Br)=C1NCc1ccccc1 (centres undefined)	42	-1	/	59*	0
CCOC(=O)c1cnc2c(Cl)cc(Cl)cc2c1NCCOCCO	96*	0	/	20	1
CC1CCCC(C)N1CCCNC(=O)c1csc2c1CCCCC2 (centres undefined)	/	1	-7	9	/
SMILES	L major viab	MPTP block	Hep lipid drop	T cruzi inh	DTT redox prof
COc1ccc(NC(=S)Nc2ccc3nccnc3c2)cc1	5	0	-12	-13	0
N=c1c(S(=O)(=O)c2ccc(Cl)cc2)cc2c(=O)n3ccccc3nc2n1C1CCCC1	/	2	9	55*	/
CCOC(=O)c1cc2c(ccn2C)n1CC(=O)N(Cc1ccccc1)c1ccccc1	98*	2	-8	30	1
COc1ccc(S(=O)Cc2ccc(C(=O)NCc3cccc(OC)c3)o2)cc1 (centres undefined)	/	-1	-10	3	/
O=C(NCc1ccc2c(c1)OCO2)c1ccc(CS(=O)(=O)Cc2cccc(Cl)c2)o1	79*	3	7	20	0
COc1ccc(CCN(C)Cc2c(O)ccc3ccccc23)cc1OC	/	1	-3	-7	/
COc1ccc(N=C2c3ccccc3-c3ccc([N+](=O)[O-])cc32)cc1	/	2	/	/	/
COc1ccccc1N1CCN(C(CNS(C)(=O)=O)c2cccnc2)CC1 (centres undefined)	17	0	-2	15	0
CC(=O)Nc1ccc(NC(=O)C(C)OC(=O)c2ccc(S(=O)(=O)N3CCCCCC3)cc2)cc1 (centres undefined)	/	0	/	/	/
CSCCCNC(=O)c1ccc(OC2CCN(CCc3ccccc3)CC2)cc1	75*	2	-10	-10	-1
COC(=O)c1cc2c(ccn2-c2ccc(F)cc2)n1Cc1ccc(OC)cc1	99*	43	-27	8	2
O=C(C[C@@H]1C/C=C/CCCC(=O)O[C@H](c2ccccc2)CNC1=O)N[C@H](CO)Cc1ccccc1	/	1	/	/	/
CCn1c2ccc(F)cc2c2nnc(SCCN3CCCCC3)nc21	/	0	-29	63*	/
COC(=O)c1ccc2c(=O)[nH]c(CSc3nnc(C(F)(F)F)n3C)nc2c1	56*	0	-1	24	0
COc1ccc(/C=C2\SC(=O)N=C2N)cc1	57*	0	-1	-7	0
O=C(O)c1ccc(Cn2cc(/C=C\[N+](=O)[O-])c3ccccc32)o1	/	0	-2	2	/
Cc1cc(C)c(C#N)c(SCC(=O)c2ccc(Cl)cc2Cl)n1	100*	2	/	75*	-2
COc1ccc(-n2c(-c3ccccc3)cc3c2CCCC3=O)cc1	80*	1	/	37	1
O=C(NNC(=S)NC(=O)c1cccs1)c1ccc(NC(=O)c2ccccc2)cc1	99*	9	27	9	1
Cc1ccc(NC(=O)C(Cc2ccccc2)N2C(=O)C3C4CCC(C4)C3C2=O)cc1Cl (centres undefined)	88*	31	/	78*	0
O=C(CCl)N=c1sccn1Cc1cccc2ccccc12	27	0	?	51	0
Cn1c(=O)c2c(nc(NCCCN3CCOCC3)n2Cc2ccc(Cl)c(Cl)c2)n(C)c1=O	99*	/	/	/	0
O=Cc1cc(N=Nc2ccc(S(=O)(=O)O)cc2)ccc1O	/	3	/	13	/
O=C(N/N=C/c1ccc(N2CCOCC2)cc1)c1ccccc1OCCOc1ccccc1	61*	-1	-16	28	-2
Cc1ccc(NC(=O)CCc2nc3sc4c(c3c(=O)[nH]2)CCCC4)c(Br)c1	/	-1	/	0	/
SMILES	L major viab	MPTP block	Hep lipid drop	T cruzi inh	DTT redox prof
NS(=O)(=O)c1cccc(NC(=O)COC(=O)Cn2cc(C(F)(F)F)ccc2=O)c1	/	-2	/	/	/
COc1ccc(-c2ccc(SCC(=O)c3ccc(F)cc3)nn2)cc1OC	63*	0	25	20	-3
Cc1ccc(OCCCCN2CCC(C)CC2)c(Br)c1	100*	2	-23	18	0
O=C(CN1c2ccccc2Sc2ccccc21)NNC(=O)Nc1ccc(Cl)cc1	/	38	-1	9	/
CCN/N=C(\Cc1nc2ccccc2[nH]1)c1ccccc1	75*	1	-9	-2	-2
CCN(CC)C(=O)CN(c1cc2c(cc1OC)oc1ccccc12)S(=O)(=O)c1ccc(C)cc1	69*	3	-2	17	-2
